Compound activity as filed in PubChem BioAssay.
In the library only some 3.4% were active in any assay of this set; here they are far more common.
TMEM16A act: activates or potentiates the mouse TMEM16A chloride channel. Q8BHY3. HEK293 TMEM16A/YFP-H148Q/I152L, iodide quench fluorescence; active compounds read low. B-score at 10 µM. 0.3% of 340,000 active. AID 623877;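 active means fluorescence-ratio B-score plate-corrected deviation score at least 3 library SD below zero, with starting fluorescence score within 5 deviations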;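 further: channel opened by trigger with iodide after compound preincubation; score built on the fluorescence ratio of max minus min over baseline; more negative score means more quench and so TMEM16A activation or potentiation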
ANO1 block: mouse TMEM16A channel inhibition, primary screen. Q8BHY3. HEK293 TMEM16A/YFP iodide influx fluorescence, ionomycin. normalized B-score (activity score, 25-100; higher = stronger inhibition) at 10 µM. 1.2% of 310,000 active. AID 588511;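 active means ratio plate-corrected score three or more library SD toward inhibition, starting fluorescence score within five deviations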;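 further: score derived from kinetic fluorescence span divided by baseline fluorescence per well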
CHT inh: human CHT choline transport inhibition; Q9GZV3; CHT-expressing cells, membrane potential dye, choline response; active compounds read low; B-score at 10 µM; 0.86% of 310,000 active;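 active means B-score over 3 SD under the library average, and starting fluorescence ratio not unusually high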;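 further: choline stimulus applied at its EC90 after an EC20 pre-addition; B-score computed on integrated fluorescence ratio after choline addition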
Target sequence (Q9GZV3 whole entry, looked up): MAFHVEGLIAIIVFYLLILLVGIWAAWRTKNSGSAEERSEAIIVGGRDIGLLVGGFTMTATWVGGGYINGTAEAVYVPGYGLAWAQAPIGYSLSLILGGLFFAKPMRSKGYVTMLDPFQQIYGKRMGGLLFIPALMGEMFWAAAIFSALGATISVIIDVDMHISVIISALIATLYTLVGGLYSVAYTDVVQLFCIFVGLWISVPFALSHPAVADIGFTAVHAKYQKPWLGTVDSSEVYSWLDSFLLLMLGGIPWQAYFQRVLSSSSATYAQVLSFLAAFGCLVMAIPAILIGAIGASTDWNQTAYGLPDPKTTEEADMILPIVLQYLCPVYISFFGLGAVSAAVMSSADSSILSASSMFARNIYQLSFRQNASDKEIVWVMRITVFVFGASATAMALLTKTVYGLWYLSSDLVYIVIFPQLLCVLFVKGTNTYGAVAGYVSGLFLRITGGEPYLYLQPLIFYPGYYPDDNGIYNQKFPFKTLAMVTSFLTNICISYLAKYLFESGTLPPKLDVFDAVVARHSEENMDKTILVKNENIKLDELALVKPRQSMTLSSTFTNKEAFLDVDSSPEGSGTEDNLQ
VIM-2 inh: blocks Pseudomonas aeruginosa VIM-2 metallo-beta-lactamase. purified VIM-2, nitrocefin hydrolysis, epi-absorbance fluorescence. inhibition, % at 5.6 µM. 0.89% of 290,000 active. AID 1527;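 active means inhibition above the mean of all tested compounds plus 3 SD, cutoff set per screening run, cut at about 7.5% in these data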;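 further: red hydrolysis product quenches plate fluorescence so inhibitors raise well fluorescence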
CHT PAM: human CHT allosteric activation. Q9GZV3. CHT-expressing cells, membrane potential dye, choline EC20; active compounds read high; LV-AA mutant CHT in HEK293 cells. B-score at 10 µM. 0.49% of 310,000 active. AID 488977;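 active means initial fluorescence not abnormally high and integrated response B-score, plate-corrected, over 3 SD above library mean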
IMP-1 inhibitor: inhibitors of Pseudomonas aeruginosa IMP-1 metallo-beta-lactamase; purified IMP-1, nitrocefin hydrolysis, epi-absorbance fluorescence; inhibition, % at 5.6 µM; 0.45% of 290,000 active; AID 1556;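 active means inhibition above the mean plus 3 SD of all compounds in the same screening run, cut at about 4.5% in these data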
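Test system: recombinant IMP-1 enzyme, purified / Medium: HEPES buffer pH 7.1 with ZnSO4 and Brij 35 / Doses: single dose, 5.6 µM / Times: 25 °C, 15 min preincubation, 25 min reaction / Detection: Epi-absorbance via hydrolysed-nitrocefin quenching of white-plate fluorescence, 480/530 nm, EDTA stop / Evaluation: percent inhibition from optical density relative to buffer-blank wells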
Large screens that a line does not name were inactive.

Oc1cccc(Nc2c3ccccc3nc3ccccc23)c1	VIM-2 inh 11
C#CCN1C=C(C(=O)OCC)C(C)N(Cc2ccccc2I)S1(=O)=O (stereo unspecified)	TMEM16A act -4.98 (no result: ANO1 block, CHT inh, VIM-2 inh, CHT PAM, IMP-1 inhibitor)
O=c1c(C(c2ccccc2)c2c(O)sc3ccccc3c2=O)c(O)sc2ccccc12	ANO1 block 100, CHT inh -5.2
CCSc1nnc2c3cc(CC)ccc3n(C)c2n1	VIM-2 inh 8.2
O=C(Nc1cccc(N=Cc2cc(Cl)cc(Br)c2O)c1)c1ccco1	CHT inh -7.12
CCOC(=O)c1c(C)cc(C)n2c1nc1ccccc12	VIM-2 inh 11
COc1cc(/C=C2/CC/C(=C/c3ccc(O)c(OC)c3)C2=O)ccc1O	TMEM16A act -12.9
COc1ccc(-c2csc(NC(=O)CSCc3c(C)noc3C)n2)c(OC)c1	none (no result: VIM-2 inh, IMP-1 inhibitor)
CC1=C(C(=O)Nc2ccccc2C)C(c2ccccc2)NC(=O)N1 (stereo unspecified)	IMP-1 inhibitor 4.5
CCc1ccc(OCC(=O)Nc2nnc(C3CCCC3)s2)cc1	none
O=c1nc2ccc(Cl)cn2c2ccc(S(=O)(=O)N3CCOCC3)cc12	VIM-2 inh 11
COc1nc(NCCc2ccc(OC)c(OC)c2)nc(OC)n1	none
CCOC(=O)c1c(CSC(=N)N)n(-c2ccc(C)cc2)c2cc(Br)c(OC(C)=O)cc12	ANO1 block 100
Cc1noc(C)c1CN1C(=O)c2ccccc2C1=O	IMP-1 inhibitor 4.8
COc1ccc(Cn2c(=N)c(C(=O)NCC3CCCO3)cc3c(=O)n4ccccc4nc32)cc1 (stereo unspecified)	VIM-2 inh 9.2
COc1ccc(S(=O)(=O)N2CCOCC2)cc1NC(=O)Cc1ccccc1Cl	none
CCOc1c(OC)ccc2c3c(c(=O)oc12)CCCC3	none
CCN(CC)N=Nc1ccc(S(N)(=O)=O)cc1	TMEM16A act -6.1
CCCc1cc(C(=O)NC(C)C2CCCO2)cs1 (stereo unspecified)	none
O=C1NC(=O)C2(CCCCCC2)N1	none (no result: ANO1 block, CHT inh, VIM-2 inh, CHT PAM, IMP-1 inhibitor)
CN(Cc1nc(-c2ccc(Cl)cc2)no1)C(=O)c1ccc2c(c1)OCO2	ANO1 block 25 (no result: VIM-2 inh, IMP-1 inhibitor)
COc1c(N2CCN(C(=S)Nc3ccc(F)cc3)C(C)C2)c(F)cc2c(=O)c(C(=O)O)cn(C3CC3)c12 (stereo unspecified)	none
COc1ccc(/C=C/C(=O)OCC(=O)NC2CCCCC2C)c(OC)c1 (stereo unspecified)	none (no result: ANO1 block, CHT inh, VIM-2 inh, CHT PAM, IMP-1 inhibitor)
O=C(CCCn1c(SCC(=O)c2ccc(F)cc2)nc2ccccc2c1=O)NCc1ccccc1	ANO1 block 25
COc1ccc(S(=O)(=O)N2CCOC2CNC(=O)C(=O)NCCN2CCOCC2)cc1C (stereo unspecified)	none
C=CCNC(=S)Nc1ccc2cn[nH]c2c1	none
C=CCSc1nc(N)c2c3c(sc2n1)CN(C)CC3	none (no result: TMEM16A act)
O=C1CCN(Cc2cccnc2)CCN1[C@H](CO)c1ccccc1	none
COc1ccc(C2C(C#N)=C(N)Oc3c2sc2nc(C)cc(C)c32)cc1 (stereo unspecified)	TMEM16A act -7.1
COc1ccc(-c2coc3cc4oc(=O)c(CC(=O)O)c(C)c4cc23)cc1	none (no result: ANO1 block, CHT inh, CHT PAM)
O=C(O)c1cccc(N/N=C(\N=Nc2ccccc2)c2ccccc2)c1	CHT inh -6.44 (no result: VIM-2 inh, IMP-1 inhibitor)
N=c1c(C(=O)NCC2CCCO2)cc2c(=O)n3ccccc3nc2n1Cc1ccc(Cl)cc1 (stereo unspecified)	VIM-2 inh 9.9
Nc1cccc2c1C(=O)N(C(=O)c1ccc(Cl)c(S(=O)(=O)N3CCCCCC3)c1)C2=O	IMP-1 inhibitor 4.8
CCCN1C2CCCC1CC(NC(=O)c1ccccc1OC)C2 (stereo unspecified)	ANO1 block 100
CCC1CCCCN1C(=O)c1ccc(OC2CCN(C(=O)CCOC)CC2)cc1 (stereo unspecified)	none
O=C(CCn1c(=O)c2cccn2c2cccnc21)NCc1cccc(Cl)c1	IMP-1 inhibitor 22
CC(C)(C)C(=O)Nc1nnc(CCc2ccccc2)s1	none
O=C(c1ccc(Cl)c(S(=O)(=O)N2CCCCC2)c1)N1CCCCC1	none
O=C(NC1C2CCCC1CN(C1CC1)C2)c1ccc(Cl)cc1 (stereo unspecified)	none
O=C(CSc1ncccn1)N1CCc2ccccc2C1	none
NS(=O)(=O)c1ccc(Sc2ccc3ccccc3c2)nc1	none
COc1cc(NC(=O)Nc2ccccc2OC)c(OC)cc1NC(=O)CN1CCCCC1	IMP-1 inhibitor 4.7
COc1ccc(S(=O)(=O)N2CCOCC2)cc1NC(=O)Cc1coc2cc(C)c(C)cc12	IMP-1 inhibitor 71
COc1cc(C(CCN2CCCC(C)C2)c2c(OC)cc(OC)c3c2OC(=O)CC3c2ccc(N(C)C)cc2)cc(OC)c1OC (stereo unspecified)	CHT inh -5.1 (no result: VIM-2 inh, IMP-1 inhibitor)
Cc1nn(-c2ccc(C(F)(F)F)cn2)c(C)c1Oc1ccccc1O	TMEM16A act -33.8
O=C1C2CC=CCC2C(=O)N1c1ccc(NCCc2ccc(O)cc2)c([N+](=O)[O-])c1 (stereo unspecified)	ANO1 block 25
CC(=O)Nc1ccc(S(=O)(=O)NNC(=O)COc2ccc(Cl)cc2Cl)cc1	none
COc1ccc(CN2CCC(=O)N([C@H](CO)c3ccccc3)CC2)cc1	TMEM16A act -11
COc1cccc(-c2coc3cc4oc(=O)c(CCC(=O)O)c(C)c4cc23)c1	none
Cc1cc(NC(=O)CCC(=O)N(Cc2ccco2)C2(C(=O)NC3CCCC3)CCC(C)CC2)no1 (stereo unspecified)	none
CC(=O)N1c2ccc(S(=O)(=O)NCC3CCC(C(=O)NC4CCCCC4)CC3)cc2CC1C (stereo unspecified)	none
CCn1c(SCC(N)=O)nc2sc3c(c2c1=O)CCN(C)C3	CHT PAM 7.91
CC1(OC(=O)c2cccs2)C(=O)C=C2C=C3CCCN3C=C2C1=O (stereo unspecified)	CHT inh -5.3 (no result: VIM-2 inh, IMP-1 inhibitor)
O=C(COC(=O)CC(c1ccccc1)c1ccccc1)Nc1ccc(F)c(F)c1	ANO1 block 100 (no result: TMEM16A act)
S=C(Sc1ccc(Cl)cc1)Sc1ccc(Cl)cc1	none (no result: TMEM16A act)
CCOC(=O)c1c(CC(C)C)csc1/N=C/C1C(=O)CC(C)(C)CC1=O	IMP-1 inhibitor 9.1
CCOc1ncccc1C(=O)OCC(=O)c1cc(OC)c(OC)c(OC)c1	none
COc1c(-c2ccc([N+](=O)[O-])cc2[N+](=O)[O-])c(=O)n(C)c(=O)n1C	none
COc1ccc(NC(=O)Nc2nnc(Cc3ccccc3)s2)cc1	none
COc1ccc(C(=O)N/N=C\c2coc3ccc(C)cc3c2=O)cc1	IMP-1 inhibitor 8.7
CC(C1CC1)N(Cc1ccccc1)C(=S)Nc1ccccc1 (stereo unspecified)	none
CCc1cc2c3c(c1)/C(=C1/SC(N)=NC1=O)C(=O)N3C(C)(C)C=C2C	ANO1 block 100
Cc1ccc2nc(N(CCCN(C)C)C(=O)c3ccc(S(=O)(=O)N4CCc5ccccc5C4)cc3)sc2c1	TMEM16A act -5.3
